According to ChEMBL document CHEMBL1124657, “Retinobenzoic acids. 2. Structure-activity relationships of chalcone-4-carboxylic acids and flavone-4'-carboxylic acids” (1989):
The source made the active and inactive calls. The calls are words filed in the database; no cut-off is given here.

Key:
HL-60 [1] = assay: Differentiation inducing activity towards human promyelocytic leukemia cell line HL-60 assayed by nitroblue tetrazolium reduction; format: functional; settings: read-out: ED50 (the source's name)
How it was run: (§1)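 HL-60 cells in RPMI1640 with 5% FCS at 37 °C, 5% CO₂; seeded about 8 × 10⁴ cells/mL and exposed 4 days to compounds from 0.2 mM ethanol stock (final ethanol below 0.5%; ethanol-only controls). Retinoic acid run concurrently. NBT reduction: 20 min at 37 °C with 0.2% NBT and TPA 200 ng/mL in PBS/medium. Formazan-positive cells counted among at least 200 cells. Wright-Giemsa morphology also scored. Five orders of concentration covered, at least three repeats. ED50 taken from NBT data.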

HL-60 [2] = assay: Activity relative to retinoic acid in differentiating promyelocytic leukemic HL-60 cells; format: functional, Homo sapiens
HL-60 [3] = assay: Differentiation inducing activity towards human promyelocytic leukemia cell line HL-60 by nitroblue tetrazolium reduction assay;IA is Inactive; format: functional, cell-based; how it was run: as §1
HL-60 [4] = assay: Differentiation inducing activity towards human promyelocytic leukemia cell line HL-60 by nitroblue tetrazolium reduction assay; IA is Inactive; format: functional, cell-based; how it was run: as §1
HL-60 [5] = assay: Differentiation inducing activity towards human promyelocytic leukemia cell line HL-60 by nitroblue tetrazolium reduction assay;IA is inactive; format: functional, cell-based; how it was run: as §1

| EC50 (HL-60 [1]) [nM] | SMILES | Relative activity (HL-60 [2]) | ED50 (HL-60 [3]) | ED50 (HL-60 [4]) | ED50 (HL-60 [5]) |
| --- | --- | --- | --- | --- | --- |
| 0.48 | COC(=O)c1ccc(-c2cc(=O)c3cc4c(cc3o2)C(C)(C)CCC4(C)C)cc1 | 8.5 |  |  |  |
| 1.7 | CC1(C)CCC(C)(C)c2cc(C(=O)/C=C/c3ccc(C(=O)O)c(O)c3)ccc21 | 0.88 |  |  |  |
| 1.2 | CC1(C)CCC(C)(C)c2cc3c(=O)c(O)c(-c4ccc(C(=O)O)cc4)oc3cc21 | 1.25 |  |  |  |
| > 1000 | CC1(C)CCC(C)(C)c2cc(C(=O)/C=C/c3ccc(C(N)=O)cc3)ccc21 | < 0.0001 |  |  |  |
| > 1000 | CC1(C)CCOc2ccc(C(=O)/C=C/c3ccc(C(=O)O)cc3)cc21 | < 0.0001 |  |  |  |
|  | Cc1ccc(/C=C/C(=O)c2ccc3c(c2)C(C)(C)CCC3(C)C)cc1 |  | inactive |  |  |
| 0.54 | Cc1cc2c(cc1C(=O)/C=C/c1ccc(C(=O)O)cc1)C(C)(C)CCC2(C)C | 2.1 |  |  |  |
| > 1000 | CC1(C)CCSc2ccc(C(=O)/C=C/c3ccc(C(=O)O)cc3)cc21 | < 0.0001 |  |  |  |
| 170 | CCc1ccc(C(=O)/C=C/c2ccc(C(=O)O)cc2)cc1CC | 0.0083 |  |  |  |
| 0.21 | CC(C)(C)c1cc(C(=O)/C=C/c2ccc(C(=O)O)cc2)cc(C(C)(C)C)c1 | 6.4 |  |  |  |
| 250 | CC1(C)CCOc2cc3c(=O)cc(-c4ccc(C(=O)O)cc4)oc3cc21 | 0.017 |  |  |  |
| 690 | CC1(C)CCOc2c(C(=O)/C=C/c3ccc(C(=O)O)cc3)cccc21 | 0.0077 |  |  |  |
| 160 | CC(C)(C)c1cccc(C(=O)/C=C/c2ccc(C(=O)O)cc2)c1 | 0.0081 |  |  |  |
| 2.4 | CC1=C(/C=C/C(C)=C/C=C/C(C)=C/C(=O)O)C(C)(C)CCC1 [TRETINOIN] | 1 |  |  |  |
| 0.046 | CC1(C)CCC(C)(C)c2cc3c(=O)cc(-c4ccc(C(=O)O)cc4)oc3cc21 | 27.4 |  |  |  |
| 0.64 | CC1(C)CCC(C)(C)c2cc(C(=O)/C=C/c3ccc(C(=O)O)cc3)ccc21 | 2.8 |  |  |  |
|  | O=C(O)c1ccc(C(=O)/C=C(\O)c2ccccc2O)cc1 |  |  | inactive |  |

| EC50 (HL-60 [1]) [nM] | SMILES | Relative activity (HL-60 [2]) | ED50 (HL-60 [3]) | ED50 (HL-60 [4]) | ED50 (HL-60 [5]) |
| --- | --- | --- | --- | --- | --- |
| > 1000 | CC(C)(C)c1ccc(O)c(/C(O)=C/C(=O)c2ccc(C(=O)O)cc2)c1 | < 0.0001 |  |  |  |
| 480 | CC(C)(C)c1ccc2c(=O)cc(-c3ccc(C(=O)O)cc3)oc2c1 | 0.0058 |  |  |  |
| > 1000 | CC(C)(C)c1ccc2oc(-c3ccc(C(=O)O)cc3)cc(=O)c2c1 | < 0.0001 |  |  |  |
|  | O=C(O)c1ccc(-c2cc(=O)c3ccccc3o2)cc1 |  |  |  | inactive |
| 3.9 | COc1cc2c(cc1C(=O)/C=C/c1ccc(C(=O)O)cc1)C(C)(C)CCC2(C)C | 0.35 |  |  |  |
| > 1000 | COc1c(-c2ccc(C(=O)O)cc2)oc2cc3c(cc2c1=O)C(C)(C)CCC3(C)C | < 0.0001 |  |  |  |
| 27 | CCCCOC(=O)c1ccc(/C=C/C(=O)c2ccc3c(c2)C(C)(C)CCC3(C)C)cc1 | 0.063 |  |  |  |
| 560 | CC(C)(C)c1ccc(/C(O)=C/C(=O)c2ccc(C(=O)O)cc2)c(O)c1 | 0.0023 |  |  |  |
| > 1000 | CC1(C)CCC(C)(C)c2cc(C(=O)/C=C/c3cccc(C(=O)O)c3)ccc21 | < 0.0001 |  |  |  |
| 0.82 | CC(C)c1ccc(C(=O)/C=C/c2ccc(C(=O)O)cc2)cc1C(C)C | 1.8 |  |  |  |
|  | O=C(O)c1ccc(/C=C/C(=O)c2ccccc2)cc1 |  |  | inactive |  |
| 28 | CC(C)(C)c1ccc(C(=O)/C=C/c2ccc(C(=O)O)cc2)cc1 | 0.039 |  |  |  |
| 3.3 | CC1(C)CCC(C)(C)c2cc(C(=O)/C=C/c3ccc(C(=O)Cl)cc3)ccc21 | 0.52 |  |  |  |
| 30 | COC(=O)c1ccc(/C=C/C(=O)c2ccc3c(c2)C(C)(C)CCC3(C)C)cc1 | 0.043 |  |  |  |
| 45 | CC(C)(C)c1ccc(C(C)(C)C)c(C(=O)/C=C/c2ccc(C(=O)O)cc2)c1 | 0.021 |  |  |  |
|  | COc1ccc(C(=O)/C=C/c2ccc(C(=O)O)cc2)cc1OC |  |  | inactive |  |

| SMILES | EC50 (HL-60 [1]) [nM] | Relative activity (HL-60 [2]) | ED50 (HL-60 [3]) | ED50 (HL-60 [4]) | ED50 (HL-60 [5]) |
| --- | --- | --- | --- | --- | --- |
| CC1(C)CCC(C)(C)c2cc(C(=O)/C=C/c3ccc(C(=O)O)cc3)c(O)cc21 | 0.15 | 1.4 |  |  |  |
| CC1(C)CCC(C)(C)c2cc(/C(O)=C/C(=O)c3ccc(C(=O)O)cc3)c(O)cc21 | 0.063 | 7.6 |  |  |  |
